Columns and labels:
[1] = Tmax in Wistar rat plasma at 3 mg/kg, po up to 5 hrs by HPLC-MS/MS analysis; format: ADME, organism-based
[2] = Clearance in Wistar rat plasma at 3 mg/kg, iv up to 5 hrs by HPLC-MS/MS analysis; format: ADME, organism-based
[3] = Cmax in Wistar rat brain at 3 mg/kg, po up to 5 hrs by HPLC-MS/MS analysis; format: ADME, organism-based; set-up: route oral, dose 3 mg/kg, time <=5
[4] = Lipophilicity, logP of compound; format: physicochemical; conditions: octanol/water
[5] = AUC (0 to 5 hrs) in Wistar rat plasma at 3 mg/kg, iv up to 5 hrs by HPLC-MS/MS analysis; format: ADME, organism-based; set-up: route intravenous, dose 3 mg/kg, time <=5
[6] = Intrinsic clearance in human liver microsome at 1 to […] up to 40 mins; format: ADME; conditions: liver microsomes, dose 1-2.5 µM, read-out: CLH
[7] = AUC (0 to 5 hrs) in Wistar rat plasma at 3 mg/kg, po up to 5 hrs by HPLC-MS/MS analysis; format: ADME, organism-based; set-up: route oral, dose 3 mg/kg, time <=5
[8] = Volume of distribution in Wistar rat plasma at 3 mg/kg, iv up to 5 hrs by HPLC-MS/MS analysis; format: ADME, organism-based
[9] = Apparent permeability across apical to basolateral side in vinblastine-treated human Caco2 cells at 10 uM after 180 mins by HPLC or UHPLC-MS/MS analysis; format: ADME; conditions: Caco-2
Procedure, shortened: (§1)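 Vinblastine-selected Caco-2 (VB-Caco-2) monolayers with high P-gp expression. Compound at 1 or 10 µM, measured apical-to-basolateral and basolateral-to-apical in HBSS with 25 mM HEPES. pH 7.4 on both sides, 37 °C, 120 rpm shaking, up to 180 min with compound-specific duration. Quantified by HPLC or UHPLC-MS/MS; PDR = Papp B-A / Papp A-B.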

[10] = Intrinsic clearance in rat liver microsome at 1 to […] up to 40 mins; format: ADME; conditions: liver microsomes, dose 1-2.5 µM, read-out: CLH
[11] = Cmax in Wistar rat plasma at 3 mg/kg, po up to 5 hrs by HPLC-MS/MS analysis; format: ADME, organism-based; set-up: route oral, dose 3 mg/kg, time <=5
[12] = Half life in Wistar rat plasma at 3 mg/kg, iv up to 5 hrs by HPLC-MS/MS analysis; format: ADME, organism-based
[13] = Tmax in Wistar rat brain at 3 mg/kg, po up to 5 hrs by HPLC-MS/MS analysis; format: ADME, organism-based
[14] = AUC (0 to 5 hrs) in Wistar rat brain at 3 mg/kg, po up to 5 hrs by HPLC-MS/MS analysis; format: ADME, organism-based; set-up: route oral, dose 3 mg/kg, time <=5
[15] = Intrinsic clearance in mouse liver microsome at 1 to […] up to 40 mins; format: ADME; conditions: liver microsomes, dose 1-2.5 µM, read-out: CLH
[16] = Apparent permeability across apical to basolateral side in vinblastine-treated human Caco2 cells at 1 uM after 180 mins by HPLC or UHPLC-MS/MS analysis; format: ADME; conditions: Caco-2; procedure, shortened: as §1

Row | Tmax [1] [h] | clearance [2] [mL/min/kg] | Cmax [3] [ng/mL] | logP [4] | AUC(0-t) [5] [ng·h/mL] | microsomal CLint at […] [6] [µL/min/mg] | AUC(0-t) [7] [ng·h/mL] | Vd [8] [L/kg] | Papp A→B at 3 h, 10 µM [9] [×10⁻⁶ cm/s] | microsomal CLint at […] [10] [µL/min/mg] | Cmax [11] [ng/mL] | half-life [12] [h] | Tmax [13] [h] | AUC(0-t) [14] [ng·h/mL] | microsomal CLint at […] [15] [µL/min/mg] | Papp A→B at 3 h, 1 µM [16] [×10⁻⁶ cm/s] | SMILES
1 | 2 | 14.1 | 36.8 | 3.1 | 3490 | 4 | 134 | 1.17 | 18 | 10 | 31.6 | 0.97 | 2 | 158 | 5 |  | NS(=O)(=O)c1ccc(-c2cc(C(=O)N3CC4CC4C3)nn2-c2ccc(Cl)cc2)cc1 (stereo not given)
2 |  |  |  | 3.8 |  | 18 |  |  | 20 | 20 |  |  |  |  | 16 |  | CCC(=O)c1cc(-c2ccc(S(N)(=O)=O)cc2)n(-c2ccc(Cl)cc2)n1
3 |  |  |  | 4.7 |  | 3 |  |  |  | 10 |  |  |  |  | 26 | 9 | CCC(=O)c1cc(-c2ccc(Cl)cc2)n(-c2ccc(S(N)(=O)=O)cc2)c1C

Source: ChEMBL document CHEMBL4732180, “Discovery of novel positive allosteric modulators of the α7 nicotinic acetylcholine receptor: Scaffold hopping approach” (Eur J Med Chem, 2021)
